In brackets after ≈: the same amount, converted by molar mass. Where a SMILES comes first, the peptide text is derived from it. Bridges are numbered along the chain shown (N, C = ends). [ ]: non-standard residue; d: D form. Orn = NCCC[C@H](N)C(=O)O; Mpa = O=C(O)CCS
Experiments:
[1] = Oral bioavailability in rat; assay type: ADME, organism-based; details: in vivo
[2] = Oral bioavailability in dog; assay type: ADME, organism-based, Canis lupus familiaris; details: in vivo
[3] = Clearance in rat; assay type: ADME, organism-based; details: in vivo
In short: (§1)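 Rat pharmacokinetics, n = 4; dosed at 5 mg/kg in 5% DMSO/95% PEG400. AUC in ng·h mL⁻¹, clearance in mL min⁻¹ kg⁻¹, half-life in h.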

[4] = Clearance in dog; assay type: ADME, organism-based, Canis lupus familiaris; details: in vivo
In short: (§2)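 Dog pharmacokinetics, n = 3; dosed at 0.6 mg/kg in 5% DMSO/95% PEG400. AUC reported as ng·h mL⁻¹ and clearance as mL min⁻¹ kg⁻¹.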

[5] = Lipophilicity, log D by CHI method; assay type: physicochemical; details: read-out: Log D
In short: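 Lipophilicity determined by an HPLC-based method.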

[6] = AUC in rat; assay type: ADME, organism-based; set-up: concentration or dose not given beside the values; details: plasma; in short: as §1
Oxytocin receptor [7] = biological target: T1, Oxytocin receptor (Homo sapiens, UniProt P30559); test: Displacement of [3H]oxytocin from human OTR
T1 sequence (P30559 whole entry): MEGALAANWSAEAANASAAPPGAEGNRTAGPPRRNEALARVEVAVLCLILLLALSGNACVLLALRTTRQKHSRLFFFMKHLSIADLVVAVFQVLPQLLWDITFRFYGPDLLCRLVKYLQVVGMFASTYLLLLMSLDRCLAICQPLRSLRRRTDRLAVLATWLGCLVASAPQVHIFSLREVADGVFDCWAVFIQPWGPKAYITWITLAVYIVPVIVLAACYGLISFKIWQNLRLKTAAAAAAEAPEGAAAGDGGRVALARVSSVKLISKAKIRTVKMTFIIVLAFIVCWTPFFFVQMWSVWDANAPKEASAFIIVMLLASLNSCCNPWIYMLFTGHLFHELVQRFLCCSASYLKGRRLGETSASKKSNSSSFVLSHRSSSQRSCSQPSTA

[8] = Solubility of the compound; assay type: physicochemical
In short: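 Aqueous solubility (mg mL⁻¹) measured by precipitation followed by HPLC.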

[9] = AUC in dog; assay type: ADME, organism-based, Canis lupus familiaris; set-up: concentration or dose not given beside the values; details: plasma; in short: as §2
Oxytocin receptor [10] = biological target: T2, Oxytocin receptor (Rattus norvegicus, UniProt P70536); test: Displacement of [3H]oxytocin from rat OTR
T2 sequence (P70536 whole entry): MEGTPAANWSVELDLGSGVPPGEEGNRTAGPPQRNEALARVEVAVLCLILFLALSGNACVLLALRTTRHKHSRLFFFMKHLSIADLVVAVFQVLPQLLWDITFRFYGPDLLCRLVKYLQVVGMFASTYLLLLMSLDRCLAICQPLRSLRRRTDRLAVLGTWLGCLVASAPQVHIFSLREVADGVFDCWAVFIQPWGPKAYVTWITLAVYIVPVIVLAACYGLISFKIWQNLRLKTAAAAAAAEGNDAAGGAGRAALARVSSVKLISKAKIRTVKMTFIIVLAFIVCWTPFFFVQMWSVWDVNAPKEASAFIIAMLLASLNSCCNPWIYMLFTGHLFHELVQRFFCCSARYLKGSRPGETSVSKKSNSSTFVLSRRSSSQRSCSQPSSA

Rattus norvegicus = test: Reduction in oxytocin-induced uterine contraction in iv dosed anaesthetized rat; assay type: functional, organism-based
In short: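 Anaesthetized rats; uterine contractions elicited by iv oxytocin at a standard dose of 0.3 ug/kg. Test compound then given iv in rising doses (0.1, 0.3, 1 mg/kg) and the fall in contractility recorded. Plasma IC50 taken as the plasma concentration giving 50% inhibition of the response to the standard oxytocin dose.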

Row | bioavailability [1] [%] | bioavailability [2] [%] | clearance [3] [mL/min/kg] | clearance [4] [mL/min/kg] | chromatographic logD [5] | AUC [6] [ng·h/mL] | Ki (Oxytocin receptor [7]) [nM] | solubility [8] [µg/mL] | AUC [9] [ng·h/mL] | Ki (Oxytocin receptor [10]) [nM] | IC50 (Rattus norvegicus; Rattus norvegicus) [nM] | SMILES | Activity (Rattus norvegicus) [mg/kg]
1 | 2 | 50 | 48 | 15 | – | – | – | – | – | – | – | CC(C)C[C@@H]1C(=O)N[C@H](C2Cc3ccccc3C2)C(=O)N1[C@@H](C(=O)NC(C)C)c1ccc(N(C)C)cc1 | –
2 | – | – | – | – | 2 | – | – | – | – | – | – | CC(C)C[C@@H]1C(=O)N[C@H](C2Cc3ccccc3C2)C(=O)N1[C@@H](C(=O)NCCN1CCCCC1)c1ccc(F)cc1 | –
3 | – | – | – | – | 3.3 | – | – | – | – | – | – | Cc1ccc([C@H](C(=O)NC(C)C)N2C(=O)[C@@H](C3Cc4ccccc4C3)NC(=O)[C@H]2CC(C)C)o1 | –
4 | – | – | – | – | – | 567 | 12.6 | – | – | – | – | CC(C)C[C@@H]1C(=O)N[C@H](C2Cc3ccccc3C2)C(=O)N1[C@@H](CO)c1ccc(F)cc1F | –
5 | 55 | 14 | 19 | 6 | 2.8 | 2350 | 0.126 | 159 (≈ 310 µM) | 200 | – | – | CC(C)C[C@@H]1C(=O)N[C@H](C2Cc3ccccc3C2)C(=O)N1[C@@H](C(=O)N(C)CCO)c1ccc(F)cc1F | –
6 | – | – | – | – | 3.2 | – | – | – | – | – | – | CC(C)C[C@@H]1C(=O)N[C@H](C2Cc3ccccc3C2)C(=O)N1[C@@H](C(=O)N(C)Cc1ccccn1)c1ccc(F)cc1 | –
7 | 48 | 14 | 34 | 23 | 3.3 | – | 3.98 | – | – | – | – | CC(C)C[C@@H]1C(=O)N[C@H](C2Cc3ccccc3C2)C(=O)N1[C@@H](C(=O)NC(C)(C)C)c1ccc2c(c1)OCO2 | –
8 | 41 | 7 | 16 | 8 | 3.2 | 2150 | 1.26 | – | 100 | – | – | CC(C)C[C@@H]1C(=O)N[C@H](C2Cc3ccccc3C2)C(=O)N1[C@@H](C(=O)N1CCOCC1)c1ccc(F)cc1F | –
9 | 30 | 5 | 53 | 21 | 1.7 | 805 | 0.631 | 216 (≈ 473 µM) | 23 | – | – | CC(C)C[C@@H]1C(=O)N[C@H](C2Cc3ccccc3C2)C(=O)N1[C@@H](C(=O)O)c1ccc(F)cc1F | –
10 | – | – | – | – | 3.3 | – | – | – | – | – | – | CC(C)C[C@@H]1C(=O)N[C@H](C2Cc3ccccc3C2)C(=O)N1[C@@H](C(=O)NCC(F)(F)F)c1ccc(F)cc1 | –
11 | 24 | 10 | 26 | 21 | 2.4 | – | 3.98 | – | – | – | – | CC(C)C[C@@H]1C(=O)N[C@H](C2Cc3ccccc3C2)C(=O)N1[C@@H](C(=O)NC(C)(C)C)c1ccc(N2CCC(O)CC2)cc1 | –
12 | – | – | – | – | 2.3 | – | – | – | – | – | – | CC(C)C[C@@H]1C(=O)N[C@H](C2Cc3ccccc3C2)C(=O)N1[C@@H](C(=O)NCCO)c1ccc(F)cc1 | –
13 | – | – | – | – | 3.4 | – | – | – | – | – | – | COc1ccc([C@H](C(=O)NC(C)(C)C)N2C(=O)[C@@H](C3Cc4ccccc4C3)NC(=O)[C@H]2CC(C)C)cc1F | –
14 | 12 | – | 19 | – | 2.8 | 540 | 0.631 | 187 (≈ 366 µM) | – | – | – | CC(C)C[C@@H]1C(=O)N[C@H](C2Cc3ccccc3C2)C(=O)N1[C@@H](C(=O)N1CC(O)C1)c1ccc(F)cc1F | –
15 | – | – | – | – | 3.4 | – | – | – | – | – | – | CCNS(=O)(=O)c1ccc(-c2ccc([C@H](C(=O)NC(C)(C)C)N3C(=O)[C@@H](C4Cc5ccccc5C4)NC(=O)[C@H]3CC(C)C)cc2)cc1 | –
16 | 17 | 37 | 22 | 4 | 3.3 | 660 | 0.631 | 1 (≈ 2.02 µM) | 710 | – | – | CC(C)C[C@@H]1C(=O)N[C@H](C2Cc3ccccc3C2)C(=O)N1[C@@H](C(=O)N1CCC1)c1ccc(F)cc1F | –
17 | – | – | – | – | 2.7 | – | – | – | – | – | – | CC(C)C[C@@H]1C(=O)N[C@H](C2Cc3ccccc3C2)C(=O)N1[C@@H](C(=O)N1CCN(C)CC1)c1ccc(F)cc1 | –
18 | 27 | 9 | 39 | 14 | 3.4 | – | 3.98 | – | – | – | – | CC(C)C[C@@H]1C(=O)N[C@H](C2Cc3ccccc3C2)C(=O)N1[C@@H](C(=O)NC(C)(C)C)c1ccc2c(c1)CCO2 | –
19 | 98 | 11 | 32 | 13 | 2.9 | 3690 | 0.398 | 89 (≈ 190 µM) | 82 | – | – | CNC(=O)[C@@H](c1ccc(F)cc1F)N1C(=O)[C@@H](C2Cc3ccccc3C2)NC(=O)[C@H]1CC(C)C | –
20 | 31 | 61 | 24 | 6 | 3 | – | 1.58 | – | – | – | – | CC[C@@H](C)[C@@H]1C(=O)N[C@H](C2Cc3ccccc3C2)C(=O)N1[C@@H](C(=O)NC(C)C)c1ccc(N2CCOCC2)cc1 | –
21 | 22 | – | 33 | – | 2.5 | 560 | 0.501 | 1 (≈ 2.2 µM) | – | – | – | CC(C)C[C@@H]1C(=O)N[C@H](C2Cc3ccccc3C2)C(=O)N1[C@@H](C(N)=O)c1ccc(F)cc1F | –
22 | – | – | – | – | – | – | 39.8 | – | – | 39.8 | 186 | CCOc1ccc(C[C@H]2NC(=O)CCSSC[C@@H](C(=O)N3CCC[C@H]3C(=O)N[C@@H](CCCN)C(=O)NCC(N)=O)NC(=O)[C@H](CC(N)=O)NC(=O)[C@H]([C@@H](C)O)NC(=O)[C@H]([C@@H](C)CC)NC2=O)cc1 [ATOSIBAN] ([Mpa][dY](Et)ITNCP[Orn]G-NH2; disulfide 1-6) | 0.63
